Experiments:
[1] = molecular target: T1, Fatty-acid amide hydrolase 1 (Rattus norvegicus, UniProt P97612); assay: Inhibition of FAAH in Wistar rat brain assessed as by liquid scintillation counting
T1 sequence (P97612 whole entry): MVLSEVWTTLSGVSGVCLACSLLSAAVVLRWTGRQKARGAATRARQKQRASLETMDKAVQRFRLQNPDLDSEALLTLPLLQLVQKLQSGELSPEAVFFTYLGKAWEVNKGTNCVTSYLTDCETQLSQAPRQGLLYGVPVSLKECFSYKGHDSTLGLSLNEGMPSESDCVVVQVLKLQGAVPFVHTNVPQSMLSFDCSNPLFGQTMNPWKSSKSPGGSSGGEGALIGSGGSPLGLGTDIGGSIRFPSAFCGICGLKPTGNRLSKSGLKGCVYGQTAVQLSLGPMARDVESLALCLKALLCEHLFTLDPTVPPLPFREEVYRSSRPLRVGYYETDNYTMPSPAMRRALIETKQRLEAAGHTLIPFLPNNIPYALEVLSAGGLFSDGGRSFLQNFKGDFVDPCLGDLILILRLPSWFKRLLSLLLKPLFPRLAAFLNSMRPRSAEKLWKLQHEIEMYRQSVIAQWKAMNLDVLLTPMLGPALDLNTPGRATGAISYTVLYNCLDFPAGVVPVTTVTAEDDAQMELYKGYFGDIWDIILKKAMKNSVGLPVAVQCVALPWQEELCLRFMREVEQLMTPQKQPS
In short: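 Rat cerebrum homogenate (8-week male Wistar, whole brain minus cerebellum, 10,000g supernatant in 0.1 M K phosphate pH 7.4) as enzyme, 18 µg protein. Preincubated with compound 10 min at 37 °C, then 2 μM [³H]AEA (ethanolamine 1-³H) added for 10 min at 37 °C. Buffer has 0.5% BSA, DMSO up to 5%. Stopped with EtOAc. Aqueous [³H]ethanolamine counted. Three independent experiments in duplicate; IC50 by nonlinear regression.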

[2] = molecular target: T2, Monoglyceride lipase (Rattus norvegicus) (UniProt Q8R431); assay: Inhibition of MGL in Wistar rat cerebellar membrane at 100 uM by reversed-phase HPLC relative to control; type: cell membranes; details: Cerebellum
T2 sequence (whole entry): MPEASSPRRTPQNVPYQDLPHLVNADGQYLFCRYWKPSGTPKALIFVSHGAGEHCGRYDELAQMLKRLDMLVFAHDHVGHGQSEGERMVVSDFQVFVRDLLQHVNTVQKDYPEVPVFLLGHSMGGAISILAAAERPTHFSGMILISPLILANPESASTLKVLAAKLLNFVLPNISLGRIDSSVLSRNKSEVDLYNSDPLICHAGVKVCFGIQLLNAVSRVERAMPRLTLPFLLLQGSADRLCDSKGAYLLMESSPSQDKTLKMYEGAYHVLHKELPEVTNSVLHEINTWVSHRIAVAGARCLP
In short: (§1)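 Cerebellar membranes from 4-week male Wistar rats. 10 µg protein preincubated with compound 30 min at 25 °C in Tris-HCl pH 7.4, EDTA, 0.5% BSA, 1.25% DMSO. Incubation 90 min at 25 °C with 5 µg protein and 50 μM 2-AG (100 mM NaCl, 5 mM MgCl₂). Stopped with acidified acetonitrile at 0 and 90 min. Arachidonic acid by C18 HPLC, UV 211 nm. Activity as % of control, n = 2.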

[3] = molecular target: T3, Monoglyceride lipase (Homo sapiens) (UniProt Q99685); assay: Inhibition of human recombinant MGL by liquid scintillation counting; details: concentration not given here
T3 sequence (whole entry): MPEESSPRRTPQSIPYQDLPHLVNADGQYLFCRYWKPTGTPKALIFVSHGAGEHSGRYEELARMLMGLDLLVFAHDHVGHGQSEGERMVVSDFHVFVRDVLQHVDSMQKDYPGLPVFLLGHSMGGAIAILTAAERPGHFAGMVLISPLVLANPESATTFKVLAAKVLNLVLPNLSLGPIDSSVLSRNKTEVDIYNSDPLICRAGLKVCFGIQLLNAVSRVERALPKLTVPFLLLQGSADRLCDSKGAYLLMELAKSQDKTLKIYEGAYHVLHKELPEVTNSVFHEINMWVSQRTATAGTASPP
In short: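 hrMGL preincubated with compound 10 min at 37 °C in 50 mM Tris-HCl pH 7.4, 1 mM EDTA, 0.5% BSA, DMSO ≤5%. Then [³H]2-oleoylglycerol (glycerol-1,2,3-³H) added to 50 μM final for 10 min at 37 °C. Stopped with EtOAc. Aqueous-phase [³H]glycerol counted by liquid scintillation.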

[4] = molecular target: T2, Monoglyceride lipase (Rattus norvegicus); assay: Inhibition of MGL in Wistar rat cerebellar membrane at 1 uM by reversed-phase HPLC relative to control; type: cell membranes; details: Cerebellum; in short: as §1

An IC50 [1] of 90 nM and an inhibition [2] of 35% were found for `COC(=O)[C@H]1COC(c2cccc(OC(=O)NC3CCCCC3)c2)=N1` in this work.
An IC50 [1] of 4500 nM and an inhibition [3] of 18% were found for `CCCNC(=O)Oc1cccc(-c2nc3ncncc3o2)c1` in this work.
An IC50 [1] of 65 nM and an inhibition [2] of 28% were found for `CC1(C)COC(c2cccc(OC(=O)NC3CCCC3)c2)=N1` in this work.
An IC50 [1] of 16 nM and an inhibition [2] of 16% were found for `C[C@@H]1COC(c2cccc(OC(=O)NC3CCCCC3)c2)=N1` in this work.
An IC50 [1] of 1.2 nM and an inhibition [2] of 22% were found for `O=C(NC1CCCCC1)Oc1cccc(C2=NCCO2)c1` in this work.
An IC50 [1] of 46 nM and an inhibition [2] of 20% were found for `CC1(C)COC(c2cccc(OC(=O)NC3CCCCC3)c2)=N1` in this work.
An IC50 [1] of 1900 nM and an inhibition [2] of 25% were found for `O=C(NC1CCCCC1)Oc1cccc(C2=N[C@@H](Cc3c[nH]c4ccccc34)CO2)c1` in this work.
An IC50 [1] of 33 nM and an inhibition [2] of 32% were found for `CCCNC(=O)Oc1cccc(C2=NCCO2)c1` in this work.
An IC50 [1] of 680 nM and an inhibition [2] of 29% were found for `CCCNC(=O)Oc1cccc(-c2nc3ncccc3o2)c1` in this work.
An IC50 [1] of 13 nM and an inhibition [4] of 10% were found for `O=C(NC1CCCC1)Oc1cccc(C2=NCCO2)c1` in this work.
An IC50 [1] of 110 nM and an inhibition [2] of 28% were found for `C[C@H]1COC(c2cccc(OC(=O)NC3CCCC3)c2)=N1` in this work.
An IC50 [1] of 6.8 nM and an inhibition [3] of 14% were found for `C[C@H]1CN=C(c2cccc(OC(=O)NC3CCCCC3)c2)O1` in this work.
An IC50 [1] of 2100 nM and an inhibition [2] of 17% were found for `O=C(NC1CCCCC1)Oc1cccc(C2=N[C@@H](Cc3ccccc3)CO2)c1` in this work.
An IC50 [1] of 51 nM and an inhibition [2] of 28% were found for `C[C@H]1COC(c2cccc(OC(=O)NC3CCCCC3)c2)=N1` in this work.
An IC50 [1] of 73 nM and an inhibition [3] of 13% were found for `C[C@@H]1CN=C(c2cccc(OC(=O)NC3CCCCC3)c2)O1` in this work.
An IC50 [1] of 9.4 nM and an inhibition [2] of 25% were found for `COC(=O)[C@@H]1COC(c2cccc(OC(=O)NC3CCCCC3)c2)=N1` in this work.
An IC50 [1] of 590 nM and an inhibition [2] of 14% were found for `O=C(NC1CCCCC1)Oc1cccc(C2=N[C@H](Cc3ccccc3)CO2)c1` in this work.
An IC50 [1] of 3000 nM and an inhibition [2] of 26% were found for `CCCNC(=O)Oc1cccc(-c2nc3ccccc3o2)c1` in this work.
